Format in all cases: functional, cell-based
For experiment [1], the system named is Epithelial cell. As to the kind of experiment: (§1) Antiproliferative activity against mouse +SA mammary epithelial cells after 4 days by MTT assay. The method in brief: (§2)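 Highly malignant +SA mouse mammary epithelial cells kept in serum-free medium with 10 ng/mL EGF and 10 µg/mL insulin as mitogens. Seeded at 5 × 10⁴ cells/well, 6 wells/group, and fed medium containing compound at 0.01–1000 µM, compared with vehicle controls. After 4 days of culture, viable cell number was read by MTT colorimetric assay.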

The test system of experiment [2] is Epithelial cell. As to the kind of experiment: Antiproliferative activity against mouse +SA mammary epithelial cells at 15 to 40 uM after 4 days by MTT assay. In short, it runs like this:
as §2
(In general: Formazan colour is commonly taken as a measure of viable cells.)

The nature of experiment [3]: as §1. Conditions: Epithelial cell, 96 h. In short, it runs like this: as §2

The source made the active and inactive calls. No cut-off for these calls is given here.

The IC50 is the concentration at which inhibition is half-maximal.

Take `CCNC(=O)O[C@H]1/C=C(\C)CC/C=C(\C)CC[C@@H](C(C)C)/C=C/[C@@](C)(O)C1`: in the experiment with Epithelial cell [1], the outcome was inactive.

As to `C/C1=C\[C@H](OC(=O)NCCCl)C[C@](C)(O)/C=C/[C@H](C(C)C)CC/C(C)=C/CC1`, in the experiment on Epithelial cell [1], the outcome was inactive.

Consider `C/C1=C\[C@H](OC(=O)NCc2ccccc2)C[C@](C)(O)/C=C/[C@H](C(C)C)CC/C(C)=C/CC1`, for which the outcome in the experiment on Epithelial cell [1] was inactive.

For `CC(=O)O[C@H]1/C=C(\C)CC/C=C(\C)CC[C@@H](C(C)C)/C=C/[C@@](C)(O)C1`, in the experiment on Epithelial cell [1], the result was Active.

`C/C1=C\C(=O)C[C@](C)(O)/C=C/[C@H](C(C)C)CC/C(C)=C/CC1`: in the experiment with Epithelial cell [2], the result was inactive.

Consider `CC(=O)O[C@H]1/C=C(\C)CC/C=C(\C)[C@H](O)C[C@@H](C(C)C)/C=C/[C@@](C)(O)C1`, for which the result in the experiment on Epithelial cell [2] was Active. In experiment [3], the IC50 came out at 30 µM.

On to `CC(=O)O[C@H]1/C=C(\C)CC[C@@H]2OC(=N)S[C@@]2(C)CC[C@@H](C(C)C)/C=C/[C@@](C)(O)C1`, for which the result in the experiment with Epithelial cell [1] was inactive.

Consider `CC(C)=CCC/C(C)=C/CC/C(C)=C/CC[C@]1(C)CCc2cc(O)cc(C)c2O1` [DELTA-TOCOTRIENOL], for which, in experiment [3], the IC50 was determined as 7 µM.

Take `CC(=O)O[C@H]1/C=C(\C)CC/C=C(\C)[C@@H](O)C[C@@H](C(C)C)/C=C/[C@@](C)(O)C1`: the outcome in the experiment on Epithelial cell [2] was Active. The compound also had a concentration for half-maximal inhibition (IC50) in experiment [3] of 20 µM.

With `C/C1=C/C(=O)C[C@](C)(O)/C=C/[C@H](C(C)C)CC/C(C)=C/CC1`, in the experiment with Epithelial cell [2], the result was Active.

`CC(=O)/C=C/C(CC/C(C)=C/CC/C(C)=C/C(C)=O)C(C)C` (stereo not given) [SECOCEMBRANOID]: the outcome in the experiment with Epithelial cell [2] was Active. Half-maximal inhibition in experiment [3] (IC50) was put at 15 µM.

For `CC(=O)O[C@H]1/C=C(\C)CC[C@H](O)[C@@](C)(SC#N)CC[C@@H](C(C)C)/C=C/[C@@](C)(O)C1`, the outcome in the experiment on Epithelial cell [1] was inactive.

For the origin of these results see ChEMBL document CHEMBL1144722 (J Nat Prod, 2008).
